Results reported in ChEMBL document CHEMBL5532693, “Design, synthesis and antimycobacterial activity of imidazo[1,5-a]quinolines and their zinc-complexes” (RSC Med Chem, 2024).
≈ marks a conversion by molar mass, not a printed value.

Legend:
[1] = test system: Calu-3; experiment: Cytotoxicity against human Calu-3 cells assessed as reduction in cell viability at 100 uM incubated for 48 hrs by CellTiter-Glo Luminescent Cell Viability assay; format: toxicity, cell-based; details: calu-3, 48 h
Outline: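 Confluent Calu-3 cells in DMEM/F-12 GlutaMAX with 10% FCS and 1% penicillin/streptomycin, 37°C, 5% CO2. Compounds were dissolved in DMSO (10 mM stocks) and tested once at 100 μM final with 1% DMSO, in triplicate, for 48 h. ATP luminescence was normalized to the DMSO control (100%). Viability below 80% was classed as cytotoxic. Ionomycin 100 μM served as positive control.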

[2] = test system: Mycobacterium tuberculosis; experiment: Antibacterial activity against Mycobacterium tuberculosis H37Ra assessed as inhibition of bacterial growth incubated for 7 days by BacTiter-Glo reagent based assay; format: functional
Outline: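 M. tuberculosis H37Ra pre-grown 14 days in 7H9 with palmitic acid, casitone, BSA, catalase and 0.2% glycerol (37°C, 180 rpm, 85% rH). Diluted to McFarland 1, then to 1 × 10⁶ cells/mL. Compounds were in DMSO. Plates were held 7 days microaerophilic at 37°C/5% CO₂, with ATP luminescence read-out. MIC was the lowest concentration giving ≥85% inhibition versus blank-normalised untreated growth.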

[3] = test system: Mycobacterium tuberculosis; experiment: Antibacterial activity against Mycobacterium tuberculosis; format: functional

Compound: c1ccc(-c2ccc(-c3nc(-c4ccccc4)n4c3ccc3ccccc34)nc2)cc1
- Activity [1]: Non-Toxic

Compound: c1ccc(-c2nc(-c3cccc4ccccc34)n3c2ccc2ccccc23)nc1
- Activity [1]: Toxic
- MIC ([2]; 168 h, time 7 day): 1 µM (≈ 0.371 µg/mL)

Compound: c1ccc(-c2nc(-c3ncccn3)c3ccc4ccccc4n23)cc1
- Activity [1]: Toxic

Compound: c1ccc(N(c2ccccc2)c2nc(-c3ccccn3)c3ccc4ccccc4n23)cc1
- Activity [1]: Non-Toxic

Compound: c1ccc(-c2nc(-c3ccccn3)n3c2ccc2ccccc23)cc1
- Activity [1]: Toxic
- MIC ([2]; 168 h, time 7 day): 25 µM (≈ 8.03 µg/mL)

Compound: COc1nc2ccc(Br)cc2cc1[C@@H](c1ccccc1)[C@@](O)(CCN(C)C)c1cccc2ccccc12 [BEDAQUILINE]
- MIC [3]: 0.03 µM (≈ 0.0167 µg/mL)

Compound: NCC[C@H](O)C(=O)N[C@@H]1C[C@H](N)[C@@H](O[C@H]2O[C@H](CN)[C@@H](O)[C@H](O)[C@H]2O)[C@H](O)[C@H]1O[C@H]1O[C@H](CO)[C@@H](O)[C@H](N)[C@H]1O [AMIKACIN]
- MIC [3]: 0.4 µM (≈ 0.234 µg/mL)

Compound: c1ccc(-c2nc(-c3ccccc3)n3c2ccc2ccccc23)cc1
- Activity [1]: Non-Toxic

Compound: CN(C)c1ccccc1-c1nc(-c2ccccc2)n2c1ccc1ccccc12
- Activity [1]: Toxic

Compound: c1ccc(-c2nc(-c3ccccn3)c3ccc4ccccc4n23)cc1
- Activity [1]: Toxic

Compound: COc1ccccc1-c1nc(-c2ccccc2)n2c1ccc1ccccc12
- Activity [1]: Non-Toxic

Compound: CC[C@@H](CO)NCCN[C@@H](CC)CO [ETHAMBUTOL]
- MIC [3]: 0.3 µM (≈ 0.0613 µg/mL)

Compound: GENTAMICIN
- MIC ([2]; time 7.0 day): 4 µM

Compound: C[C@H]1COc2c(N3CCN(C)CC3)c(F)cc3c(=O)c(C(=O)O)cn1c23 [LEVOFLOXACIN ANHYDROUS]
- MIC [3]: 0.8 µM (≈ 0.289 µg/mL)

Compound: c1ccc(-c2nc(-c3cc4ccccc4cn3)c3ccc4ccccc4n23)cc1
- Activity [1]: Non-Toxic
- MIC ([2]; 168 h, time 7 day): 0.5 µM (≈ 0.186 µg/mL)

Compound: NNC(=O)c1ccncc1 [ISONIAZID]
- MIC [3]: 0.3 µM (≈ 0.0411 µg/mL)

Compound: c1ccc(-c2nc(-c3ccccn3)n3c2ccc2ccccc23)nc1
- Activity [1]: Non-Toxic
- MIC ([2]; 168 h, time 7 day): 6 µM (≈ 1.93 µg/mL)

Compound: c1ccc(-c2nc(-c3cccs3)c3ccc4ccccc4n23)cc1
- Activity [1]: Non-Toxic

Compound: CCc1cc(C(N)=S)ccn1 [ETHIONAMIDE]
- MIC [3]: 10 µM (≈ 1.66 µg/mL)
